Active and inactive are the calls of the source. The rule behind the calls is not given here.
How the values were obtained:
[1] = target: T1, Lanosterol synthase (Homo sapiens) (UniProt P48449); experiment: Inhibition of OSC in human HL60 cells assessed as accumulation of 2,3-oxidosqualene by GC-MS method; type: cell-based; conditions: HL-60
T1 sequence (whole entry): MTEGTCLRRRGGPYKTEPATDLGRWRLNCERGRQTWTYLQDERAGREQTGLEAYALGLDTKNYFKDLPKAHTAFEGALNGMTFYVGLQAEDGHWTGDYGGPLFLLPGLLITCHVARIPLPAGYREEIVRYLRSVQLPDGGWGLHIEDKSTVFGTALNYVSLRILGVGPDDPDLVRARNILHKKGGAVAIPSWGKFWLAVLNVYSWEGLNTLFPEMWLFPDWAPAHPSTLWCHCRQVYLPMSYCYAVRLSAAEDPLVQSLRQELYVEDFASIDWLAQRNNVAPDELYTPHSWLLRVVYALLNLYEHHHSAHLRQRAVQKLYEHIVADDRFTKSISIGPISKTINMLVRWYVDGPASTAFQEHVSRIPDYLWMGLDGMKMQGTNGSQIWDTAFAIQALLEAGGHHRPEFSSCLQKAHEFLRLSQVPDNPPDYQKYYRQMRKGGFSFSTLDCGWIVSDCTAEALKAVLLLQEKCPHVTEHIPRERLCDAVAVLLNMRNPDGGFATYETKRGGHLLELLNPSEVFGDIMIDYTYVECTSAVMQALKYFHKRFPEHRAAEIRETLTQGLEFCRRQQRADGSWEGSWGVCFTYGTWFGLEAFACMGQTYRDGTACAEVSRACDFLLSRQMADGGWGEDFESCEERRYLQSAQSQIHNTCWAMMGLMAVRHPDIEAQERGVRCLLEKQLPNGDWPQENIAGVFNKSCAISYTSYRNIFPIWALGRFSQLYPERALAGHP
Summary of the method: (§1)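 Qualitative whole-cell screen: human HL-60 cells incubated with compound, then lysed and extracted; sterol pattern analysed by GC-MS. Enzyme target assigned from characteristic precursor accumulation: 2,3-oxidosqualene for OSC, 7-dehydrocholesterol for dehydrocholesterol reductase.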

[2] = Cytotoxicity against human HL60 cells after 24 hrs by MTT assay; type: cell-based; conditions: HL-60, 24 h
Summary of the method: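 MTT assay on human leukaemia HL-60 cells, following Mosmann; cisplatin as reference; triplicate experiments.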

Saccharomyces cerevisiae = experiment: Inhibition of ergosterol biosynthesis in Saccharomyces cerevisiae DSM 1333 at 0.2 to 0.5 times MIC after 48 hrs by GC-MS analysis; type: functional, organism-based
Summary of the method: (§2)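 Whole-cell sterol-pattern assay analogous to the cholesterol one, run on S. cerevisiae, Yarrowia lipolytica and Candida glabrata; accumulation of precursor sterols and cellular ergosterol content followed.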

Yarrowia lipolytica = experiment: Inhibition of ergosterol biosynthesis in Yarrowia lipolytica DSM 1345 at 0.2 to 0.5 times MIC after 48 hrs by GC-MS analysis; type: functional, organism-based; summary of the method: as §2
Nakaseomyces glabratus = experiment: Inhibition of ergosterol biosynthesis in Candida glabrata DSM 11226 at 0.2 to 0.5 times MIC after 48 hrs by GC-MS analysis; type: functional, organism-based; summary of the method: as §2
HL-60 = experiment: Inhibition of total cholesterol biosynthesis in human HL60 cells assessed as incorporation of 2-13C-acetate by GC-MS analysis; type: functional, cell-based
Summary of the method: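 HL-60 cells incubated with inhibitor in presence of 2-13C-acetate; newly made 13C-labelled cholesterol distinguished from unlabelled pre-existing cholesterol by GC-MS after extraction; IC50 for total cholesterol biosynthesis derived; triplicate experiments.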

Lanosterol synthase = target: T2, Lanosterol synthase (Homo sapiens, UniProt P48449); experiment: Inhibition of human OSC expressed in recombinant Saccharomyces cerevisiae SMY8 using [14C]-(3S)-2,3-oxidosqualene as substrate
T2 sequence (P48449 whole entry): T1 sequence (whole entry)
Summary of the method: (§3)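 Homogenates of yeast cultures (SMY8 expressing human or T. cruzi OSC; wild-type S. cerevisiae FL100) incubated with radiolabelled 2,3-oxidosqualene at increasing inhibitor concentrations; IC50 as mean of two separate experiments, each in duplicate.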

[3] = Inhibition of Trypanosoma cruzi OSC expressed in recombinant Saccharomyces cerevisiae SMY8 using [14C]-(3S)-2,3-oxidosqualene as substrate; summary of the method: as §3
[4] = Inhibition of Saccharomyces cerevisiae FL100 wild type OSC using [14C]-(3S)-2,3-oxidosqualene as substrate; summary of the method: as §3
[5] = Inhibition of Saccharomyces cerevisiae OSC expressed in recombinant Saccharomyces cerevisiae SMY8 using [14C]-(3S)-2,3-oxidosqualene as substrate
[6] = target: T3, 7-dehydrocholesterol reductase (Homo sapiens) (UniProt Q9UBM7); experiment: Inhibition of 7-dehydrocholesterol reductase in human HL60 cells assessed as accumulation of 7-dehydrocholesterol by GC-MS method; type: cell-based; conditions: HL-60; summary of the method: as §1
T3 sequence (whole entry): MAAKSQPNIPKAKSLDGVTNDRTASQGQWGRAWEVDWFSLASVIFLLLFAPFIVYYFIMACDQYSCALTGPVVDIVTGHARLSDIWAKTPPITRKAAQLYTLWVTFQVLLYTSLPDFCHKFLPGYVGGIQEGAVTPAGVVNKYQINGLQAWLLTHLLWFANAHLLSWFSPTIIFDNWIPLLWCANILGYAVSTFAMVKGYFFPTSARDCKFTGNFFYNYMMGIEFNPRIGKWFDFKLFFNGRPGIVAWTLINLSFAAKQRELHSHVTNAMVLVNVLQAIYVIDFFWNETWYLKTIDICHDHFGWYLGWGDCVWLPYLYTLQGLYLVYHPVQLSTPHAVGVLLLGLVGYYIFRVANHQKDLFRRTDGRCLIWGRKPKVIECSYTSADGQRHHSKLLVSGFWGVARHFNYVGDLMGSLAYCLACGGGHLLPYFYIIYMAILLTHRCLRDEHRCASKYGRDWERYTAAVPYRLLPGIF

| SMILES | inhibition [1] | IC50 (HL-60) | IC50 (Lanosterol synthase) | IC50 [4] | IC50 [5] | inhibition [6] | IC50 [2] | inhibition (Saccharomyces cerevisiae) | inhibition (Yarrowia lipolytica) | inhibition (Nakaseomyces glabratus) | IC50 [3] |
| --- | --- | --- | --- | --- | --- | --- | --- | --- | --- | --- | --- |
| CN1CCC=C(c2ccc(CN(C)CCCc3ccccc3)cc2)C1 | Active |  |  |  |  |  | > 50 µM | inactive | inactive | inactive |  |
| CN1CCC=C(c2ccc(CN(C)Cc3ccccc3)cc2)C1 |  |  |  |  |  |  | > 50 µM |  |  |  |  |
| CC(C)CCCN(C)Cc1ccc(C2CCCN(C)C2)cc1 (racemic) |  |  |  |  |  |  | > 50 µM |  |  |  |  |
| CN(Cc1ccc(Cl)cc1)Cc1ccc(-c2cccnc2)cc1 |  |  |  |  |  |  | 21 µM |  |  |  |  |
| CC(C)CN(C)Cc1ccc(C2CCCN(C)C2)cc1 (racemic) |  |  |  |  |  |  | > 50 µM |  |  |  |  |
| CC(C)CN(C)Cc1ccc(C2=CCCN(C)C2)cc1 |  |  |  |  |  |  | > 50 µM |  |  |  |  |
| COC(=O)c1ccc(CN(C)Cc2ccc(C3=CCCN(C)C3)cc2)cc1 |  |  |  |  |  |  | > 50 µM |  |  |  |  |
| CN1CCC=C(c2ccc(CN(C)C/C=C/c3ccccc3)cc2)C1 | Active | 0.68 µM | 5.28 µM | > 10 µM |  |  | > 50 µM | inactive | inactive | inactive | > 10 µM |
| COc1ccc(CN(C)Cc2ccc(C3=CCCN(C)C3)cc2)cc1 |  |  |  |  |  |  | > 50 µM |  |  |  |  |
| CN(C/C=C/c1ccccc1)Cc1ccc(-c2cccnc2)cc1 |  |  |  |  |  |  | 44 µM |  |  |  |  |
| CC(C)CCCN(C)Cc1ccc(C2=CCCN(C)C2)cc1 |  |  |  |  |  |  | > 50 µM |  |  |  |  |
| CC(C)CCN(C)Cc1ccc(C2CCCN(C)C2)cc1 (racemic) |  |  |  |  |  |  | > 50 µM |  |  |  |  |
| CC(C)CCN(C)Cc1ccc(C2=CCCN(C)C2)cc1 |  |  |  |  |  |  | > 50 µM |  |  |  |  |
| C=CCN(C)CCCCCCOc1ccc(C(=O)c2ccc(Br)cc2)c(F)c1 | Active | 0.092 µM |  |  | 0.9 µM |  | 8 µM |  |  |  |  |
| CN1CCC=C(c2ccc(CN(C)C/C=C/c3ccc([N+](=O)[O-])cc3)cc2)C1 | Active | 1.28 µM |  |  |  |  | > 50 µM | inactive | inactive | inactive |  |
| CN(C)Cc1ccc([C@H]2CC[C@H](N(C)C(=O)c3ccc(Cl)cc3)CC2)cc1 | Active | 0.31 µM |  |  |  |  | > 50 µM |  |  |  |  |
| CN1CCC=C(c2ccc(CN(C)Cc3ccc4ccccc4c3)cc2)C1 | Active | 0.37 µM | > 10 µM | > 10 µM |  |  | > 50 µM | inactive | inactive | inactive | > 10 µM |

Second part, led by results:

| inhibition [1] | IC50 (HL-60) | IC50 (Lanosterol synthase) | IC50 [4] | IC50 [5] | inhibition [6] | SMILES | IC50 [2] | inhibition (Saccharomyces cerevisiae) | inhibition (Yarrowia lipolytica) | inhibition (Nakaseomyces glabratus) | IC50 [3] |
| --- | --- | --- | --- | --- | --- | --- | --- | --- | --- | --- | --- |
| Active | 1.1 µM | 2.06 µM | > 10 µM |  |  | CN(C/C=C/c1ccccc1)Cc1ccc(C2CCCN(C)C2)cc1 (configuration not stated) | > 50 µM |  |  |  | > 10 µM |
| Active | 1.32 µM | 8.51 µM | > 10 µM |  |  | CN(Cc1ccc(C2CCCN(C)C2)cc1)Cc1ccc2ccccc2c1 (racemic) | 40 µM |  |  |  | > 10 µM |
| Active |  |  |  |  |  | CN(CCCc1ccccc1)Cc1ccc(C2CCCN(C)C2)cc1 (racemic) | > 50 µM |  |  |  |  |
| Active | 2.29 µM |  |  |  |  | CN1CCC=C(c2ccc(CN(C)Cc3ccc([N+](=O)[O-])cc3)cc2)C1 | 28 µM | inactive | inactive | inactive |  |
| Active | 1.29 µM | 2.06 µM | > 10 µM |  |  | CN(Cc1ccc(Cl)cc1)Cc1ccc(C2CCCN(C)C2)cc1 (configuration not stated) | > 50 µM |  |  |  | > 10 µM |
| Active | 2.14 µM | 2.51 µM | 6.35 µM |  |  | CN1CCC=C(c2ccc(CN(C)Cc3ccc(Cl)cc3)cc2)C1 | > 50 µM | inactive | inactive | inactive | > 10 µM |
| Active | 0.14 µM | 4.22 µM | > 10 µM |  |  | CN1CCCC(c2ccc3c(c2)CCC3N(C)Cc2ccc(Cl)cc2)C1 (racemic) | > 50 µM | inactive | inactive | inactive | > 10 µM |
| Active | 0.26 µM | 0.51 µM | 4.83 µM |  |  | CN1CCC(c2ccc(CN(C)Cc3ccc(Cl)cc3)cc2)CC1 | > 50 µM | inactive | inactive | inactive | > 10 µM |
|  |  |  |  |  | Active | CN(Cc1ccc(Cl)cc1)Cc1cn(C2CCCN(C)C2)nn1 (racemic) | > 50 µM |  |  |  |  |
